Measurements reported in ChEMBL document CHEMBL1137082, “Potent and selective conformationally restricted neuronal nitric oxide synthase inhibitors” (J Med Chem, 2004).
“And” between values parts separate entries of the source, which are not always exact repeats. Identical values can stand only once.

What was measured:
Nitric oxide synthase 3 = molecular target: T1, Nitric oxide synthase 3 (Bos taurus, UniProt P29473); experiment: Inhibitory activity against endothelial nitric oxide synthase (eNOS)
T1 sequence (P29473 whole entry): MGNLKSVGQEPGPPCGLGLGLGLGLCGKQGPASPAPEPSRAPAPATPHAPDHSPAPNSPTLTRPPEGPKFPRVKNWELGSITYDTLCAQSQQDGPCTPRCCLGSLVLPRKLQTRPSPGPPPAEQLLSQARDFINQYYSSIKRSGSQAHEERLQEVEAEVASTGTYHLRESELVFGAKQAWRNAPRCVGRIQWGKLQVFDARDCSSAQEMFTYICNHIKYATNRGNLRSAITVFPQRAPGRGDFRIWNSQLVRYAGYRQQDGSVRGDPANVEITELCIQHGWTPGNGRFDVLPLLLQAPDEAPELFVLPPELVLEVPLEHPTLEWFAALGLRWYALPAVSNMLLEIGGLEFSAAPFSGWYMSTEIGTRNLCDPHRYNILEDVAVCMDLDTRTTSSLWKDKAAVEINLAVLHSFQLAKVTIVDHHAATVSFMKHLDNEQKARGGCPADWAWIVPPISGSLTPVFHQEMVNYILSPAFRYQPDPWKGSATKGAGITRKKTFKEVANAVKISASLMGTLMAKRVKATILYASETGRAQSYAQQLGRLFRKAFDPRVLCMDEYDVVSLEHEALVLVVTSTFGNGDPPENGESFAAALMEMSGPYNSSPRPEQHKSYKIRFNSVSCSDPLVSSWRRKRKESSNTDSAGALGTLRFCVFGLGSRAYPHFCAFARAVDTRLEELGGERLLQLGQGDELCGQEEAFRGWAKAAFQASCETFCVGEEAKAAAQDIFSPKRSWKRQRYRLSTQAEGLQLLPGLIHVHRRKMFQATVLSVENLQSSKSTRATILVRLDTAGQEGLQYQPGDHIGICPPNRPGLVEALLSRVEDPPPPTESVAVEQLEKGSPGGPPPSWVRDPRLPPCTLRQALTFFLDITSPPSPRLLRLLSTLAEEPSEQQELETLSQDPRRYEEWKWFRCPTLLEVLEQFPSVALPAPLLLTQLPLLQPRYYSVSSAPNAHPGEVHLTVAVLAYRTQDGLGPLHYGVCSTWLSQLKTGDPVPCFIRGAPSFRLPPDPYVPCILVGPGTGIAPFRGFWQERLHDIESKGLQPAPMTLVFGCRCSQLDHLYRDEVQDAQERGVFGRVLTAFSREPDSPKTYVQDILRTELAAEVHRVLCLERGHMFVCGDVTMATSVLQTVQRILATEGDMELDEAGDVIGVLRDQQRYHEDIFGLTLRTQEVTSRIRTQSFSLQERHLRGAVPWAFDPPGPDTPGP

Nitric oxide synthase 1 [1] = molecular target: T2, Nitric oxide synthase 1 (Rattus norvegicus, UniProt P29476); experiment: Inhibitory activity against neuronal nitric oxide synthase (nNOS); Range is 50-100 uM
Nitric oxide synthase 1 [2] = molecular target: T2, Nitric oxide synthase 1; experiment: Inhibitory activity against neuronal nitric oxide synthase (nNOS)
[3] = molecular target: T3, Nitric oxide synthase, inducible (Mus musculus) (UniProt P29477); experiment: Inhibitory activity against inducible nitric oxide synthase (iNOS) at 100 uM; parameters: scale not given: the % may be the effect or the level left
T3 sequence (whole entry): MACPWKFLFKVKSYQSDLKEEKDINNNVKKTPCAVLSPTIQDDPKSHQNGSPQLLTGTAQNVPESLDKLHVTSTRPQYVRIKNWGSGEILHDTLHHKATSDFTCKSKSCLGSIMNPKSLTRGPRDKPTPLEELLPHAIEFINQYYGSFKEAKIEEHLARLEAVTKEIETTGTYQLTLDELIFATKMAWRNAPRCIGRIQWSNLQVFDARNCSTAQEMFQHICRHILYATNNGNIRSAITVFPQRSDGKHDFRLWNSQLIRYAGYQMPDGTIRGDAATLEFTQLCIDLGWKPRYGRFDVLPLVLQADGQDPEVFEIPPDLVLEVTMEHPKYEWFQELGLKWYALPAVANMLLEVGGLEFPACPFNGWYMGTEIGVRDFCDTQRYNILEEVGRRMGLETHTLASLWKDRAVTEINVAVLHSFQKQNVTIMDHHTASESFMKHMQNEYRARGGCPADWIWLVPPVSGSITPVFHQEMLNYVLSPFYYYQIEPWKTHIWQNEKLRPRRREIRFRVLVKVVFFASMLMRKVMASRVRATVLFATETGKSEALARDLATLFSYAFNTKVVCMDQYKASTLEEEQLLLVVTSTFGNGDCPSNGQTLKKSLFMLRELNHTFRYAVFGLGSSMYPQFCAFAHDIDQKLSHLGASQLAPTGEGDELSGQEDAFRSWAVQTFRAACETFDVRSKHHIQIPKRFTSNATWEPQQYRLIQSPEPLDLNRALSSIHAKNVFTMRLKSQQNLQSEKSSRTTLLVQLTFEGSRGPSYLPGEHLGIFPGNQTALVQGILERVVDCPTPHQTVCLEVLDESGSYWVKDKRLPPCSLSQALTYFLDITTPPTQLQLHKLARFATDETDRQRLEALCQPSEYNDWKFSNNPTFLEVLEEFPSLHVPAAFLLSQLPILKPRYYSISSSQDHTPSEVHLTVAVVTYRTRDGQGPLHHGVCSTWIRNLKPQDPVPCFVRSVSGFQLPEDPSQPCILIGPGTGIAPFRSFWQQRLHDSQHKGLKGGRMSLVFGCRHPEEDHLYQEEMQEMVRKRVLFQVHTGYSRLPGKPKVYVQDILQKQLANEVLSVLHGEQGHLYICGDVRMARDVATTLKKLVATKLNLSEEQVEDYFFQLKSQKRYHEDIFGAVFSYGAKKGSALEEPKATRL
How it was run: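 Single-point screen against murine macrophage iNOS: enzyme residual activity measured at 100 μM inhibitor. NO formation monitored by hemoglobin capture assay with a UV/vis spectrophotometer.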

T2 sequence (P29476 whole entry): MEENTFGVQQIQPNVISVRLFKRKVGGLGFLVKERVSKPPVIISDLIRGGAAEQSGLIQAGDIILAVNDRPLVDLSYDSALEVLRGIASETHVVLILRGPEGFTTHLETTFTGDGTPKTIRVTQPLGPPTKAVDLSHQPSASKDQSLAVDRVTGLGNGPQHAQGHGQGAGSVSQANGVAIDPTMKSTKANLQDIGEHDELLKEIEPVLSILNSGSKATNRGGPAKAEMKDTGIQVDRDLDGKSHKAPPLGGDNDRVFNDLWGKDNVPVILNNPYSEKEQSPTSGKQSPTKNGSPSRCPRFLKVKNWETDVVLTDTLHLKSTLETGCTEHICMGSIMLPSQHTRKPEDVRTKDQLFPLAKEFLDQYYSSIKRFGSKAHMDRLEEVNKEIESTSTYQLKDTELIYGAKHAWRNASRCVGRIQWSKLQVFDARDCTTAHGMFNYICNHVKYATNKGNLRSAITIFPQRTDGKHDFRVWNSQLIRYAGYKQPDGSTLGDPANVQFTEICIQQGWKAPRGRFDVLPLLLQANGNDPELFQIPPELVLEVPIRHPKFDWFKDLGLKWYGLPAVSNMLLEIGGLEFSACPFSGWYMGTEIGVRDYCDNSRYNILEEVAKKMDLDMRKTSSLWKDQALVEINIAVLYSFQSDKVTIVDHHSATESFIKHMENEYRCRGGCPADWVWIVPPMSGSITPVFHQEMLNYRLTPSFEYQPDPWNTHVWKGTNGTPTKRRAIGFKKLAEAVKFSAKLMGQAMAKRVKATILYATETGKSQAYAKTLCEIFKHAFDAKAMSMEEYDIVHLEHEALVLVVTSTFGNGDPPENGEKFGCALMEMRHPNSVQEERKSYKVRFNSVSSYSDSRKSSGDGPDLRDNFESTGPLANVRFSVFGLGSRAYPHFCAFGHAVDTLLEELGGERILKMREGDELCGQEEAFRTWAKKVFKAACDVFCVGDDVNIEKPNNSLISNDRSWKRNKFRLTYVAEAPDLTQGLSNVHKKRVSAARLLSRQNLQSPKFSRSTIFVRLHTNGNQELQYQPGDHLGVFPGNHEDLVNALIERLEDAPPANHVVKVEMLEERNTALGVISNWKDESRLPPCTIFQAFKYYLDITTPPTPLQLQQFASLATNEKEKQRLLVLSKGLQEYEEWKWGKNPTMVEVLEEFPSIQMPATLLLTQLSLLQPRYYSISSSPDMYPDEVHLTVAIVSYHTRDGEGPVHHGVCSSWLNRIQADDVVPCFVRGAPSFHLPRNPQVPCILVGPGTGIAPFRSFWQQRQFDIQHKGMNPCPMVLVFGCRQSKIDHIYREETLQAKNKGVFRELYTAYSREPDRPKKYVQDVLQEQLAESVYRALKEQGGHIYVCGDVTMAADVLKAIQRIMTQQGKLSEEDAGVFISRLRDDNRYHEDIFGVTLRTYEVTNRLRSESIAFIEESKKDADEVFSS

For `[N-]=[N+]=N[C@H]1CN[C@@H](C(=O)C[C@@H](CCC/N=C(\N)N[N+](=O)[O-])C(N)=O)C1`, the IC50 (Nitric oxide synthase 3) was greater than 100 µM.
`[N-]=[N+]=N[C@@H]1CN[C@@H](C(=O)C[C@@H](CCC/N=C(\N)N[N+](=O)[O-])C(N)=O)C1` gave an IC50 (Nitric oxide synthase 3) greater than 100 µM and an IC50 (Nitric oxide synthase 1 [1]) of less than 100 µM.
Compound `NC(=O)[C@@H]1C[C@@H](NC(=O)C(F)(F)F)CN1C(=O)[C@H](N)CCC/N=C(\N)N[N+](=O)[O-]` has an IC50 (Nitric oxide synthase 3) greater than 100 µM.
With `NC(=O)[C@@H]1C[C@H](N)CN1C(=O)[C@H](N)CCC/N=C(\N)N[N+](=O)[O-]` the IC50 (Nitric oxide synthase 3) was greater than 100 µM.
With `NC(=O)C1CC(N)CN1C(=O)C(N)CCC/N=C(\N)N[N+](=O)[O-]` (stereo unspecified) the IC50 (Nitric oxide synthase 3) was greater than 100 µM.
With `NC(=O)[C@@H]1C[C@@H](NC(=O)C(F)(F)F)CN1C(=O)[C@@H](N)CCC/N=C(\N)N[N+](=O)[O-]` the IC50 (Nitric oxide synthase 3) was greater than 100 µM and the IC50 (Nitric oxide synthase 1 [2]) was roughly 100 µM.
With `NC(=O)[C@@H]1C[C@H](NC(=O)C(F)(F)F)CN1C(=O)[C@H](N)CCC/N=C(\N)N[N+](=O)[O-]` the IC50 (Nitric oxide synthase 3) was greater than 100 µM.
With `NC(=O)[C@@H]1C[C@@H](N)CN1C(=O)[C@H](N)CCC/N=C(\N)N[N+](=O)[O-]` the IC50 (Nitric oxide synthase 3) was greater than 100 µM.
`NC(=O)[C@@H]1C[C@@H](N)CN1C(=O)[C@@H](N)CCC/N=C(\N)N[N+](=O)[O-]` was tested, and the IC50 (Nitric oxide synthase 3) was greater than 100 µM and the IC50 (Nitric oxide synthase 1 [2]) was roughly 100 µM.
`NC(=O)[C@@H]1C[C@H](N)CN1C(=O)[C@@H](N)CCC/N=C(\N)N[N+](=O)[O-]` showed an IC50 (Nitric oxide synthase 3) greater than 100 µM.
`NC(=O)[C@@H]1C[C@H](NC(=O)C(F)(F)F)CN1C(=O)[C@@H](N)CCC/N=C(\N)N[N+](=O)[O-]` was tested, and the IC50 (Nitric oxide synthase 3) was greater than 100 µM.
`CC(=N)Nc1cccc(CN)c1` was tested, and the IC50 (Nitric oxide synthase 3) was 0.48 µM and 1.1 µM and the IC50 (Nitric oxide synthase 1 [2]) was 0.011 µM.
Compound `NC(=O)[C@@H]1C[C@@H](NC(=O)[C@H](N)CCC/N=C(\N)N[N+](=O)[O-])CN1` has an Activity [3] of 97%.
Compound `NC(=O)[C@@H]1C[C@H](NC(=O)[C@@H](N)CCC/N=C(\N)N[N+](=O)[O-])CN1` has an Activity [3] of 95%.
`NC(=O)[C@@H]1C[C@H](NC(=O)[C@H](N)CCC/N=C(\N)N[N+](=O)[O-])CN1` was tested, and the Activity [3] was 96%.
Compound `[N-]=[N+]=N[C@H]1CNC(C(=O)N[C@H](CCCNC(=N)N[N+](=O)[O-])C(N)=O)C1` (single isomer, unassigned) has an IC50 (Nitric oxide synthase 3) greater than 100 µM and an IC50 (Nitric oxide synthase 1 [1]) of less than 100 µM.
Compound `[N-]=[N+]=N[C@@H]1CNC(C(=O)N[C@H](CCCNC(=N)N[N+](=O)[O-])C(N)=O)C1` (single isomer, unassigned) has an IC50 (Nitric oxide synthase 3) greater than 100 µM.
For `N=C(NCCC[C@@H](NC(=O)C1C[C@H](N)CN1)C(N)=O)N[N+](=O)[O-]` (single isomer, unassigned), the IC50 (Nitric oxide synthase 3) was greater than 100 µM.
In the case of `N=C(NCCC[C@@H](NC(=O)C1C[C@@H](N)CN1)C(N)=O)N[N+](=O)[O-]` (single isomer, unassigned), the IC50 (Nitric oxide synthase 3) is reported as greater than 100 µM.
For `N=C(NCCC[C@H](NC(=O)C1C[C@@H](N)CN1)C(N)=O)N[N+](=O)[O-]` (single isomer, unassigned), the IC50 (Nitric oxide synthase 3) was greater than 100 µM.
`N=C(NCCC[C@H](NC(=O)C1C[C@H](N)CN1)C(N)=O)N[N+](=O)[O-]` (single isomer, unassigned) was tested, and the IC50 (Nitric oxide synthase 3) was greater than 100 µM.
With `[N-]=[N+]=N[C@@H]1CNC(C(=O)N[C@@H](CCC/N=C(\N)N[N+](=O)[O-])C(N)=O)C1` (single isomer, unassigned) the IC50 (Nitric oxide synthase 3) was greater than 100 µM.
In the case of `[N-]=[N+]=N[C@H]1CNC(C(=O)N[C@@H](CCC/N=C(\N)N[N+](=O)[O-])C(N)=O)C1` (single isomer, unassigned), the IC50 (Nitric oxide synthase 3) is reported as greater than 100 µM and the IC50 (Nitric oxide synthase 1 [1]) is reported as less than 100 µM.
`N=C(NCCC[C@@H](N)C(=O)NC1CNC(C(N)=O)C1)N[N+](=O)[O-]` (single isomer, unassigned) gave an Activity [3] of 96%.
Compound `N=C(NCCC[C@@H](N)C(=O)N[C@H]1CNC(C(N)=O)C1)N[N+](=O)[O-]` (single isomer, unassigned) has an Activity [3] of 97%.
Work on `N=C(NCCC[C@H](N)C(=O)N[C@H]1CNC(C(N)=O)C1)N[N+](=O)[O-]` (single isomer, unassigned) yielded an Activity [3] of 94%.
`N=C(NCCC[C@H](N)C(=O)N1CC(NC(=O)C(F)(F)F)C[C@@H]1C(N)=O)N[N+](=O)[O-]` (single isomer, unassigned; cis) gave an IC50 (Nitric oxide synthase 3) greater than 100 µM.
`[N-]=[N+]=NC1CN[C@@H](C(=O)N[C@H](CCCNC(=N)N[N+](=O)[O-])C(N)=O)C1` (single isomer, unassigned; cis) was tested, and the IC50 (Nitric oxide synthase 3) was greater than 100 µM.
For `N=C(NCCC[C@@H](N)C(=O)N1CC(NC(=O)C(F)(F)F)C[C@@H]1C(N)=O)N[N+](=O)[O-]` (single isomer, unassigned; cis), the IC50 (Nitric oxide synthase 3) was greater than 100 µM.
Compound `N=C(NCCC[C@H](N)C(=O)N1CC(N)C[C@@H]1C(N)=O)N[N+](=O)[O-]` (single isomer, unassigned; cis) has an IC50 (Nitric oxide synthase 3) greater than 100 µM.
Work on `N=C(NCCC[C@@H](N)C(=O)N1CC(N)C[C@@H]1C(N)=O)N[N+](=O)[O-]` (single isomer, unassigned; cis) yielded an IC50 (Nitric oxide synthase 3) greater than 100 µM and an IC50 (Nitric oxide synthase 1 [2]) of roughly 100 µM.
Work on `N=C(NCCC[C@@H](NC(=O)[C@H]1CC(N)CN1)C(N)=O)N[N+](=O)[O-]` (single isomer, unassigned; cis) yielded an IC50 (Nitric oxide synthase 3) greater than 100 µM and an IC50 (Nitric oxide synthase 1 [1]) of less than 100 µM.
In the case of `N=C(NCCC[C@H](NC(=O)[C@H]1CC(N)CN1)C(N)=O)N[N+](=O)[O-]` (single isomer, unassigned; cis), the IC50 (Nitric oxide synthase 3) is reported as greater than 100 µM and the IC50 (Nitric oxide synthase 1 [1]) is reported as less than 100 µM.
`NC(=O)[C@H]1CC(N)CN1C(=O)[C@@H](N)CCC/N=C(\N)N[N+](=O)[O-]` (single isomer, unassigned; trans) was tested, and the IC50 (Nitric oxide synthase 3) was greater than 100 µM.
`NC(=O)[C@H]1CC(NC(=O)C(F)(F)F)CN1C(=O)[C@H](N)CCC/N=C(/N)N[N+](=O)[O-]` (single isomer, unassigned; trans) gave an IC50 (Nitric oxide synthase 3) greater than 100 µM.
`N=C(NCCC[C@H](N)C(=O)N1CC(NC(=O)C(F)(F)F)C[C@@H]1C(N)=O)N[N+](=O)[O-]` (single isomer, unassigned; trans) gave an IC50 (Nitric oxide synthase 3) greater than 100 µM.
Compound `[N-]=[N+]=NC1CN[C@@H](C(=O)N[C@H](CCCNC(=N)N[N+](=O)[O-])C(N)=O)C1` (single isomer, unassigned; trans) has an IC50 (Nitric oxide synthase 3) greater than 100 µM.
Compound `N=C(NCCC[C@@H](NC(=O)[C@H]1CC(N)CN1)C(N)=O)N[N+](=O)[O-]` (single isomer, unassigned; trans) has an IC50 (Nitric oxide synthase 3) greater than 100 µM and an IC50 (Nitric oxide synthase 1 [1]) of less than 100 µM.
For `N=C(NCCC[C@H](NC(=O)[C@H]1CC(N)CN1)C(N)=O)N[N+](=O)[O-]` (single isomer, unassigned; trans), the IC50 (Nitric oxide synthase 3) was greater than 100 µM and the IC50 (Nitric oxide synthase 1 [1]) was less than 100 µM.
In the case of `N=C(NCCC[C@@H](N)C(=O)N1CC(N)C[C@@H]1C(N)=O)N[N+](=O)[O-]` (single isomer, unassigned; trans), the IC50 (Nitric oxide synthase 3) is reported as greater than 100 µM.
